Activity calls are given as the source filed them. The calls are words filed in the database; no cut-off is given here.
Key:
Trypanosoma cruzi [1] = experiment: Antitrypanosomal activity against Trypanosoma cruzi trypomastigotes measured after 24 hrs by resazurin dye based assay; assay type: functional, organism-based
Outline: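 Cell-derived trypomastigotes, 1 × 10^6/well, exposed 24 h at 37 °C; viability by resazurin read at 570 nm; benznidazole as standard; IC50 calculated.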

Trypanosoma cruzi [2] = experiment: Antitrypanosomal activity against Trypanosoma cruzi amastigotes infected in peritoneal macrophages (unknown origin) measured after 48 hrs by resazurin dye based assay; assay type: functional, organism-based
[3] = Cytotoxicity against mouse L929 cells measured after 48 hrs by MTT assay; assay type: cell-based
Outline: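 NCTC clone L929 cells, 6 × 10^4/well, incubated with compound 48 h at 37 °C; viability by MTT at 570 nm; CC50 taken as 50% cytotoxic concentration; highest concentration 200 μM.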

[4] = Selectivity index, ratio of CC50 for mouse L929 cells to IC50 for Trypanosoma cruzi trypomastigotes; assay type: toxicity; details: read-out: Ratio CC50/IC50
Outline: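 Ratio of the mammalian CC50 (L929, MTT, 48 h) to the IC50 against trypomastigotes (resazurin, 24 h).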

[5] = Selectivity index, ratio of CC50 for mouse L929 cells to IC50 for Trypanosoma cruzi amastigotes infected in peritoneal macrophages (unknown origin); assay type: toxicity; details: read-out: Ratio CC50/IC50
Outline: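 Ratio of the L929 CC50 (MTT, 48 h) to the intracellular amastigote IC50 (infected peritoneal macrophages, 48 h).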

Trypanosoma cruzi [6] = experiment: Antitrypanosomal activity against Trypanosoma cruzi amastigotes infected in peritoneal macrophages (unknown origin) assessed as elimination of parasite at 100 uM by optical microscopic analysis; assay type: functional, organism-based
Outline: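 Peritoneal macrophages infected with T. cruzi trypomastigotes (ratio 10:1) and treated at 100 μM. Infected untreated macrophages served as control. Parasite clearance was judged by optical microscopy at 1000× magnification.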

Trypanosoma cruzi [7] = experiment: Disruption of plasma membrane integrity in Trypanosoma cruzi trypomastigotes at antitrypanosomal IC50 measured after 120 mins by Sytox green dye based fluorescence assay; assay type: functional, organism-based
Outline: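 Trypomastigotes (2 × 10^6/well) with 1 μM SYTOX Green, compound at IC50, fluorescence followed 120 min at ex 485/em 520 nm; 0.5% Triton X-100 gives maximal permeabilization; compound background and DMSO controls; duplicates, at least two independent assays.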

Trypanosoma cruzi [8] = experiment: Induction of plasma membrane electric potential depolarization in Trypanosoma cruzi trypomastigotes at antitrypanosomal IC50 measured after 60 mins by DiSBAC2(3) dye based flow cytometry; assay type: functional, organism-based
Outline: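 Trypomastigotes (2 × 10^6/well) exposed at IC50 for 60 min at 37 °C, then 0.2 μM DiSBAC2(3) added and read by flow cytometry; gramicidin D 0.5 μg/mL defined 100%, untreated 0%; at least two independent assays in duplicate.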

Trypanosoma cruzi [9] = experiment: Induction of reactive oxygen species generation in Trypanosoma cruzi trypomastigotes at antitrypanosomal IC50 measured after 60 to 120 mins by H2DCFDA dye based fluorescence assay; assay type: organism-based; details: in vitro
Outline: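 Trypomastigotes incubated with compound at IC50 for 60 and 120 min, then 20 μM H2DCFDA 15 min at 37 °C; fluorescence ex 485/em 520 nm; 10 mM sodium azide positive control, untreated negative; compound background and DMSO controls.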

Trypanosoma cruzi [10] = experiment: Induction of mitochondrial membrane potential depolarization in Trypanosoma cruzi trypomastigotes at antitrypanosomal IC50 measured after 2 hrs by JC1 dye based flow cytometry; assay type: functional, organism-based
Trypanosoma cruzi [11] = experiment: Induction of mitochondrial membrane potential depolarization in Trypanosoma cruzi trypomastigotes at antitrypanosomal IC50 measured after 2 hrs by DAPI/Mito tracker red dye based fluorescence microscopic analysis; assay type: functional, organism-based
Outline: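 Treated trypomastigotes costained with 10 μM DAPI and 1 μM MitoTracker Red CM-H2XROS, 30 min at 37 °C in the dark, then fluorescence microscopy; CCCP positive control, untreated parasites as reference.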

[12] = Trypanosoma cruzi, 24 h, read-out: IC50
[13] = Trypanosoma cruzi, 48 h, read-out: IC50

CCCCCCCCCCCCCCCCCC(=O)O [STEARIC ACID]
IC50 (Trypanosoma cruzi [1]): Not Active
IC50 (Trypanosoma cruzi [2]): Not Active

C=CCCCCCCC#CCCCCCCCCCC[C@@H]1C(=O)O[C@H](C)[C@@H]1O
IC50 (Trypanosoma cruzi [1]; [12]): 7.8 µM
IC50 (Trypanosoma cruzi [2]; [13]): 58.3 µM
CC50 at 48 h [3]: > 200 µM
selectivity ratio [4]: > 25.6
selectivity ratio [5]: > 3.4

CCCCCCCCCCCCCCCCCCCC[C@@H]1C(=O)O[C@H](C)[C@@H]1O
IC50 (Trypanosoma cruzi [1]): Not Active
IC50 (Trypanosoma cruzi [2]): Not Active

O=C(Cn1ccnc1[N+](=O)[O-])NCc1ccccc1 [BENZNIDAZOLE]
IC50 (Trypanosoma cruzi [1]; [12]): 5.5 µM
IC50 (Trypanosoma cruzi [2]; [13]): 18.7 µM

C=CCCCCCCC#CCCCCCCCCCCC1=C(O)[C@@H](C)OC1=O
IC50 (Trypanosoma cruzi [1]; [12]): 3.6 µM
IC50 (Trypanosoma cruzi [2]; [13]): 27.7 µM
CC50 at 48 h [3]: > 200 µM
selectivity ratio [4]: > 55.6
selectivity ratio [5]: > 7.2
Activity (Trypanosoma cruzi [6]): Active
Activity (Trypanosoma cruzi [7]): inactive
Activity (Trypanosoma cruzi [8]): Active
Activity (Trypanosoma cruzi [9]): Non-Toxic
Activity (Trypanosoma cruzi [10]): Active
Activity (Trypanosoma cruzi [11]): Active

C=CCCCCCCC#CCCCCCCCCCCC1=C(O)C(=C)OC1=O
IC50 (Trypanosoma cruzi [1]; [12]): 0.4 µM
IC50 (Trypanosoma cruzi [2]; [13]): 23 µM
CC50 at 48 h [3]: 80 µM
selectivity ratio [4]: 200
selectivity ratio [5]: 3.5
Activity (Trypanosoma cruzi [6]): Active
Activity (Trypanosoma cruzi [7]): inactive
Activity (Trypanosoma cruzi [8]): Active
Activity (Trypanosoma cruzi [9]): Non-Toxic
Activity (Trypanosoma cruzi [10]): Active
Activity (Trypanosoma cruzi [11]): Active

CCCCCCCCC#CCCCCCCCC(=O)O
IC50 (Trypanosoma cruzi [1]; [12]): 27.6 µM
IC50 (Trypanosoma cruzi [2]): Not Active
CC50 at 48 h [3]: > 200 µM
selectivity ratio [4]: > 7.2

— ChEMBL document CHEMBL4316656, “Antitrypanosomal Activity of Acetogenins Isolated from the Seeds of Porcelia macrocarpa Is Associated with Alterations in Both Plasma Membrane Electric Potential and Mitochondrial Membrane Potential” (J Nat Prod, 2019)
